Experimental data as given in ChEMBL document CHEMBL4513216, “Probing the Open Global Health Chemical Diversity Library for Multistage-Active Starting Points for Next-Generation Antimalarials” (ACS Infect Dis, 2020).

Assay: Toxicity liver stage against HepG2, at 10uM
Format: cell-based
Design: test concentration 10 uM, cell line HepG2-A16-CD81EGFP
Details: human, HepG2-A16-CD81EGFP cells; read-out: INHIBITION
How it was run: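 Uninfected HepG2-A16-CD81EGFP cells, 3 × 10^3 per well, 1536-well, plated on prespotted compound at 10 μM final, parasite-free screening media added to match infected plates; puromycin 10 μM positive, DMSO 0.5% negative; run in parallel with 48 h PbLuc assay at 37 °C, 5% CO2; viability by CellTiter-Glo luminescence, normalized to controls.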

SMILES	cytotoxicity at 10 µM [%]
Cc1noc(CCCC(=O)N(CC2CCOC2)C2CC2)n1 (stereo unspecified)	13
CN1CCCc2c1nc1c(c2N)CCCC1	11.2
Cc1nc[nH]c1CN1CCN(C(=O)CCC(F)(F)F)[C@H]2CS(=O)(=O)C[C@H]21	-12.3
CCc1cnc(C)nc1NCCNc1nc(C)cc(=O)[nH]1	-9.01
CCNC(=O)CNS(=O)(=O)c1cc(Br)ccc1F	-55.4
COCC(=O)N1CCN2C(=O)OC[C@H]2C1	1.82
CC(C)CC(NC(=O)CN(C)C(=O)c1ccco1)c1cccs1 (stereo unspecified)	-1.24
O=C(c1cnccn1)N1CCCC(Cn2cc(C3CC3)nn2)C1 (stereo unspecified)	-5.9
CC(C)(C)c1n[nH]c(C2CN(C(=O)CCc3cscn3)CCO2)n1 (stereo unspecified)	-17.3
CN(Cc1nc(C(F)(F)F)cs1)C(=O)CCc1cccnc1	9.75
Cc1c(CN2CCCC(C(=O)c3ccccc3)C2)cc(C#N)n1C (stereo unspecified)	-6.63
O=C(Nc1cnc2n1CCCC2)c1cccc(OCC(F)(F)F)c1	-0.651
Clc1ccccc1C1CN(CCc2ccncc2)CCO1 (stereo unspecified)	3.61
CC(C)(C)NC(=O)C1CSCN1S(=O)(=O)c1cccc(F)c1 (stereo unspecified)	-16.7
Cc1nn(C)c(N2CCOCC2)c1CNCC1CCS(=O)(=O)C1 (stereo unspecified)	-2.09
Fc1cccc(Cl)c1CNCc1ccccn1	-2.25
Cc1nc2oc(C(=O)N3CCCC3)c(N)c2c2c1CCCC2	-6.95
CCn1cc(NC(=O)C(C)n2ncc(Cl)c2C)c(C(=O)OC)n1 (stereo unspecified)	7.19
Cc1nc(CCCNC(=O)C2CC(=O)N(C(C)(C)C)C2)sc1C (stereo unspecified)	-6.86
Cc1nc(O)cc([C@@H]2CN(S(=O)(=O)N(C)C)C[C@H]2c2ccccc2F)n1	5.8
CCN(CC)C(=O)CN1CCc2nc(C3CCNCC3)nc(NC)c2C1	-5.46
CCOc1ccc(C#N)cc1NCC(=O)Nc1cc(C)no1	-6.67
Cc1ccc(OCCCC(=O)Nc2nonc2C)cc1C	7.03

SMILES	cytotoxicity at 10 µM [%]
OCC1(CNC2CCc3cc4c(cc32)OCCO4)CC1 (stereo unspecified)	-3.37
COCCN1CCO[C@@H]2CN(S(=O)(=O)c3cccnc3)C[C@@H]2C1	16.3
COc1cccc([C@H]2CN(C(=O)c3scc4c3CCCC4)C[C@@H]2N)c1	-3.45
Fc1cnc(N2CCC3(CC2)CC(OCc2cccnc2)CO3)nc1 (stereo unspecified)	2.25
Cc1cccc(-n2cc3[nH]c(=O)n(Cc4cccc(F)c4)n3c2=O)c1	1.79
Cn1cc(CN2CCCC23CCN(C(=O)c2ccccn2)CC3)cn1	-1.94
O=C(c1ccsc1)N1C[C@H]2CN(Cc3cccnc3)C(=O)[C@H]2C1	-5.15
CCn1ccc(CNC(=O)c2cc(OC)cc(OC)c2)n1	8.66
Cc1ncsc1C(=O)N1CC[C@@]2(O)CCN(C(=O)N3CCCC3)C[C@H]2C1	-14.2
CC(C)Oc1ccc(C(=O)N2CCCCC2Cn2cccn2)cn1 (stereo unspecified)	-14.9
CSCC(=O)N(C)Cc1ccc(N(C)C)cc1	8.63
Cc1ccc(Br)c(S(=O)(=O)NCc2cnn(C)c2)c1	6.95
COCCC1(CO)CCCN(Cc2ccncc2)C1 (stereo unspecified)	-141
Cc1ccc2c(c1)CCCN2C(=O)c1cncc(Br)c1	-8.79
Cc1cccc(CN2C(=O)CCC23CCN(c2ncc(F)cn2)CC3)n1	9.11
CCn1nccc1CNc1nc(N)nc2c1nc(C)n2C	-8.13
Cc1c(C)n2c(SCC(=O)N3CCCCC3)nnc2[nH]c1=O	3.33
Cc1cc(C)c2nc(CN3CCCC(c4cc[nH]n4)C3)cc(O)c2c1 (stereo unspecified)	-3.97
Cc1nn2cccnc2c1C(=O)N1CCCC(n2ccnc2)C1 (stereo unspecified)	-4.62
O=C(CCn1cnnc1)N1CCCC(c2ncc[nH]2)C1 (stereo unspecified)	-9.01
CC(C)(C)OC(=O)N1CCC(C(=O)NC2CCS(=O)(=O)C2)CC1 (stereo unspecified)	-6.81
Fc1ccc(CN2CCO[C@H]3[C@H](OCC4CCCC4)CC[C@@H]32)cc1	37.9
CCOc1ncccc1CNS(=O)(=O)c1ccc2c(c1)CCCC(=O)N2	12.1

SMILES	cytotoxicity at 10 µM [%]
COCc1csc(NC(=O)NCc2ccsc2)n1	4.53
Cn1cc(Cl)cc1C(=O)N1CCN(CCc2cccs2)CC1	-11.8
O=C(CCn1ccccc1=O)Nc1ccc(C(=O)O)cc1	4.74
Cc1cccc(C(=O)N2CCCN(CCc3scnc3C)CC2)c1	-2.52
CCOc1c(Cl)cc(/C=C/c2ncc(C(=O)O)s2)cc1OC	3.91
CN(Cc1cscn1)Cc1cc2c(cc1Br)OCO2	-4
NC1CCCN(C(=O)c2csc(-c3ccc(C(F)(F)F)cc3)n2)CC1 (stereo unspecified)	-15.1
COc1cccc(OCCN2CC[C@@](O)(C3CCOCC3)[C@H](C)C2)c1	-7.03
CCc1nc(C)c(CN2CCCC(c3nn(C)c(=O)n3CC)C2)[nH]1 (stereo unspecified)	-7.77
COC(C)C(=O)NS(=O)(=O)c1cccc2cc(C)cnc12 (stereo unspecified)	-6.55
CO[C@@H]1CC[C@H]2[C@H]1OCCN2C(=O)C1=CCCC1	-6.34
CCn1c(Cn2cncn2)nnc1C1CCN(CCN)CC1	-0.111
Cc1ccc(NC(=O)CN(C)C(=O)c2ccc(-n3cccc3)nc2)nc1	12.4
Cc1ccc(N2CCCN(C(=O)CC3CCCO3)CC2)nn1 (stereo unspecified)	-3.68
CCOC(=O)C(C)NC(=O)CCSc1ccc(F)cc1 (stereo unspecified)	9.13
O=C(c1ccc(Cn2cnnn2)cc1)N1CCC(c2ccncc2)CC1	0.571
Cc1cccc(CN2C[C@@H]3CN(C(=O)NC(C)C)C[C@@H]3C2=O)c1	-12.9
Cc1nc(C)n(CC2CCCN(Cc3nnc(C4CC4)o3)C2)n1 (stereo unspecified)	-12.9
CCCc1cc(C(=O)N2C[C@H]3CC=C(C)C[C@H]3C2)ccn1	0.782
Cn1cc(C(=O)N2C[C@H]3CC(Oc4ccccc4)C[C@H]3C2)cn1 (stereo partly specified)	3.6
Cc1cc(CN2CCC(C(=O)O)(n3ccc(-c4ccco4)n3)CC2)on1	-131
COCC1CN(C(=O)Cc2ccc(F)cc2)Cc2ccnn2C1 (stereo unspecified)	-73.9
Cc1ccccc1NC(=O)N1CCN(Cc2noc(C3CC3)n2)CC1	-17

SMILES	cytotoxicity at 10 µM [%]
O=C(NC[C@@H]1CCCO1)c1cccnc1N1CCCC1c1ccccn1 (stereo partly specified)	-1.08
CC1(c2ncc(CN3CCN(c4ncccn4)CC3)cn2)CCCCO1 (stereo unspecified)	1.16
CNc1cc(N2CCCC2CNCc2ccc(Cl)o2)ncn1 (stereo unspecified)	-11.6
COc1ccc(C(=O)NCCCOC(C)c2ccccc2)c(OC)c1 (stereo unspecified)	-17.3
CC(Cn1cccn1)NC(=O)NCCc1ccsc1 (stereo unspecified)	-14.8
CCc1ccc(CN2C[C@H](OC)[C@H]3COC[C@H]32)o1	5.22
CCS(=O)(=O)N1CCC(CSc2ccccc2)C1 (stereo unspecified)	2.42
CCN(C)c1ncnc2c1CCN(C(=O)[C@H]1CCCO1)CC2	3.38
CN(C)CC(=O)N1CCCC1c1cncc(Oc2ccc(F)cc2)n1 (stereo unspecified)	-10.9
COc1ccc(C2CCN(S(=O)(=O)CCCC#N)CC2)cc1	7.13
CCn1c(C2CCN(C(=O)c3cc(CC(C)C)on3)CC2)nn(C)c1=O	-3.89
CN(C)CCN(Cc1cccc(C(F)(F)F)c1)C(=O)c1cc[nH]n1	1.39
CC(C)N(CC1CCCN(CC(N)=O)C1)C(=O)OC(C)(C)C (stereo unspecified)	-5.66
COCC1c2nnn(C)c2CCN1C(=O)Cc1ccc2c(c1)OCO2 (stereo unspecified)	9.46
CC(C)n1ccc(-c2cc(C(=O)N3CCCC3)c3ccccn23)n1	-2.7
CCn1cnnc1CNC(=O)N1CCC(C(=O)NC)CC1	2.65
Cc1nnn2c1COCC(CNC(=O)c1cnoc1C)C2 (stereo unspecified)	-2.69
Cc1ccc(OCC(=O)NCc2ccccc2F)nc1	-12
CCc1cccc2c(CC(=O)N(C)CCN(C)C)c(C)[nH]c12	1.26
Cc1cnccc1CN1CC[C@@](C)(O)[C@H](Oc2ccccc2)C1	-1.78
CC(O)CN1CCN(C(=O)c2ccc(Br)o2)CC1 (stereo unspecified)	-8.6
Cn1c(N)nnc1SCc1c(F)cccc1Br	-43.2
CC1CN(CC(=O)NC(=O)NCc2ccccc2)CCO1 (stereo unspecified)	-7.07

SMILES	cytotoxicity at 10 µM [%]
Cc1cccc(CN2CCC3(CCCN(C(=O)CN(C)C)C3)C2=O)n1 (stereo unspecified)	-3.49
CCN1CCC(NC(=O)N(C)Cc2csc3ccccc23)CC1	-45
CC(C)N(C)C(=O)c1ccc(CNc2ccncc2Cl)cc1	55.8
CN(C)c1cc(CNC(=O)c2ccc(O)nc2)ccn1	-16
CSCc1ccc(N(C)CC2CCCN(C(C)C)C2)nc1 (stereo unspecified)	-128
Cc1ccc2cc(C(=O)N3CCN(S(C)(=O)=O)CC3)[nH]c2c1	-58.1
CCN1CCN(CCNc2nc3ccc(C)cc3c(=O)n2C)CC1	10.7
COCCn1ccc2c(C(=O)NCC3CCCO3)cccc21 (stereo unspecified)	1.53
O=c1[nH]nc2nc(N3CCSCC3)ccn12	-13.5
Cc1nnc(CNCC2(O)CCCN(Cc3ccc(F)c(F)c3)C2=O)[nH]1 (stereo unspecified)	-6.79
CN(CCNc1cc(N2CCCC2CO)ncn1)Cc1ccccc1 (stereo unspecified)	15.7
c1ccc2c3c([nH]c2c1)CN(Cc1cc2n(n1)CCNC2)CC3	3.06
CC(C)c1noc(CN2CCC(c3nc4cc(Cl)ccc4o3)CC2)n1	1.81
N#Cc1ccc(N2CCC(NS(=O)(=O)c3cccs3)CC2)c(F)c1	20.5
CSCC(C)(O)CNS(=O)(=O)c1ccc(Br)cc1 (stereo unspecified)	-1.61
CC(C)c1nc(S(=O)(=O)N2CCSc3ccccc32)c[nH]1	2.7
CCc1nc(C2CCCN2C(=O)CCNS(C)(=O)=O)no1 (stereo unspecified)	-1.77
CCNC(=O)NC(=O)CN1CCOC(c2ccc(Br)cc2)C1 (stereo unspecified)	2.08
COCc1c(Br)cccc1NC(=O)CC(F)(F)F	2.38
